Tests used:
[1] = tested on: Rattus norvegicus; assay: DOM appropriate responding in percent when compound administered at 0.2 mg/kg; assay type: functional
Summary of the method: (§1)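 Rats trained to discriminate DOM (1.0 mg/kg ip, 15-min presession interval) from saline on two levers. Test doses given ip. Percent of responses on the DOM-appropriate lever recorded during a 2.5-min extinction session.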

[2] = tested on: Rattus norvegicus; assay: DOM appropriate responding in percent when compound administered at 0.1 mg/kg; assay type: functional; summary of the method: as §1
[3] = tested on: Rattus norvegicus; assay: DOM appropriate responses per min when compound administered at 0.1 mg/kg; assay type: functional
Summary of the method: (§2)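 DOM (1.0 mg/kg ip) versus saline two-lever discrimination in food-restricted male Sprague-Dawley rats. Test doses given ip with a 15-min presession interval. Response rate (responses/min) measured during a 2.5-min extinction test session.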

[4] = tested on: Rattus norvegicus; assay: DOM appropriate responses per min when compound administered at 0.5 mg/kg; assay type: functional; summary of the method: as §2
[5] = molecular target: Serotonin 1 (5-HT1) receptor (Rattus norvegicus, UniProt P28564+P30940+P19327+P28565); assay: Binding affinity for 5-hydroxytryptamine 1 receptor of rat prefrontal cortex; assay type: tissue-based
Summary of the method: (§3)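 Rat prefrontal cortex (female Sprague-Dawley, ca. 200 g) homogenate, 4 mg wet weight tissue per tube, in 50 mM Tris, 5 mM MgCl2, 0.5 mM EDTA (pH 7.4 at 37 °C). Radioligand 2 nM [3H]-5-HT for 5-HT1 or 0.4 nM [3H]ketanserin for 5-HT2. Nonspecific binding with 1 μM 5-HT or 1 μM cinanserin. Filtration, scintillation counting. IC50 from a 23-point curve in triplicate by nonlinear fit; Ki by Cheng-Prusoff.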

[6] = tested on: Rattus norvegicus; assay: Number of animals responding to the drug 0.1 (mg/kg) out of 4 animals tested; assay type: functional
[7] = tested on: Rattus norvegicus; assay: DOM appropriate responding in percent when compound administered at 0.5 mg/kg; assay type: functional; summary of the method: as §1
[8] = tested on: Rattus norvegicus; assay: Number of animals responding to the drug 0.2 (mg/kg) out of 3 animals tested; assay type: functional
[9] = tested on: Rattus norvegicus; assay: DOM appropriate responses per min when compound administered at 0.2 mg/kg; assay type: functional; summary of the method: as §2
[10] = tested on: Rattus norvegicus; assay: Concentration required to produce DOM like response when administered in rats; assay type: functional
Summary of the method: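 Six male Sprague-Dawley rats, food-restricted to about 80% of free-feeding weight, trained on two-lever drug discrimination: DOM HCl 1.0 mg/kg ip versus saline, 15 min pre-session. Test drug given ip before a 2.5-min extinction test.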

[11] = molecular target: Serotonin 2 (5-HT2) receptor (Rattus norvegicus, UniProt P30994+P08909+P14842); assay: Displacement of [3H]ketanserin from rat prefrontal cortex 5-hydroxytryptamine 2 receptor; assay type: tissue-based; summary of the method: as §3
[12] = tested on: Rattus norvegicus; assay: Number of animals responding to the drug 0.5 (mg/kg) out of 3 animals tested; assay type: functional
[13] = tested on: Rattus norvegicus; assay: DOM appropriate responses per min when compound administered at 10 mg/kg; assay type: functional; summary of the method: as §2
[14] = tested on: Rattus norvegicus; assay: Number of animals responding to the drug 2 (mg/kg) out of 4 animals tested; assay type: functional
[15] = tested on: Rattus norvegicus; assay: DOM appropriate responding in percent when compound administered at 5 mg/kg; assay type: functional; summary of the method: as §1
[16] = tested on: Rattus norvegicus; assay: DOM appropriate responses per min when compound administered at 2 mg/kg; assay type: functional; summary of the method: as §2
[17] = tested on: Rattus norvegicus; assay: DOM appropriate responses per min when compound administered at 12 mg/kg; assay type: functional; summary of the method: as §2
[18] = tested on: Rattus norvegicus; assay: DOM appropriate responding in percent when compound administered at 12 mg/kg; assay type: functional; summary of the method: as §1
[19] = tested on: Rattus norvegicus; assay: Number of animals responding to the drug 5 (mg/kg) out of 4 animals tested; assay type: functional
[20] = tested on: Rattus norvegicus; assay: Number of animals responding to the drug 11 (mg/kg) out of 3 animals tested; assay type: functional
[21] = tested on: Rattus norvegicus; assay: DOM appropriate responding in percent when compound administered at 2 mg/kg; assay type: functional; summary of the method: as §1
[22] = tested on: Rattus norvegicus; assay: DOM appropriate responding in percent when compound administered at 10 mg/kg; assay type: functional; summary of the method: as §1
[23] = tested on: Rattus norvegicus; assay: Number of animals responding to the drug 13 (mg/kg) out of 3 animals tested; assay type: functional
[24] = tested on: Rattus norvegicus; assay: Number of animals responding to the drug 13 (mg/kg) out of 3 animals tested (second group of 3 animals); 1/3; assay type: functional
[25] = tested on: Rattus norvegicus; assay: Number of animals responding to the drug 12 (mg/kg) out of 3 animals tested; assay type: functional
[26] = tested on: Rattus norvegicus; assay: DOM appropriate responses per min when compound administered at 5 mg/kg; assay type: functional; summary of the method: as §2
[27] = tested on: Rattus norvegicus; assay: DOM appropriate responding in percent when compound administered at 11 mg/kg; assay type: functional; summary of the method: as §1
[28] = tested on: Rattus norvegicus; assay: DOM appropriate responses per min when compound administered at 11 mg/kg; assay type: functional; summary of the method: as §2
[29] = tested on: Rattus norvegicus; assay: Number of animals responding to the drug 10 (mg/kg) out of 3 animals tested; assay type: functional
[30] = tested on: Rattus norvegicus; assay: Number of animals responding to the drug 7 (mg/kg) out of 5 animals tested; assay type: functional
[31] = tested on: Rattus norvegicus; assay: DOM appropriate responses per min when compound administered at 7 mg/kg; assay type: functional; summary of the method: as §2
[32] = tested on: Rattus norvegicus; assay: DOM appropriate responding in percent when compound administered at 7 mg/kg; assay type: functional; summary of the method: as §1
[33] = tested on: Rattus norvegicus; assay: DOM appropriate responses per min when compound administered at 8 mg/kg; assay type: functional; summary of the method: as §2
[34] = tested on: Rattus norvegicus; assay: Number of animals responding to the drug 5 (mg/kg) out of 6 animals tested; assay type: functional
[35] = tested on: Rattus norvegicus; assay: DOM appropriate responses per min when compound administered at 4 mg/kg; assay type: functional; summary of the method: as §2
[36] = tested on: Rattus norvegicus; assay: DOM appropriate responding in percent when compound administered at 6 mg/kg; assay type: functional; summary of the method: as §1
[37] = tested on: Rattus norvegicus; assay: DOM appropriate responses per min when compound administered at 6 mg/kg; assay type: functional; summary of the method: as §2
[38] = tested on: Rattus norvegicus; assay: DOM appropriate responding in percent when compound administered at 8 mg/kg; assay type: functional; summary of the method: as §1
[39] = tested on: Rattus norvegicus; assay: Number of animals responding to the drug 8 (mg/kg) out of 3 animals tested; assay type: functional
[40] = tested on: Rattus norvegicus; assay: Number of animals responding to the drug 6 (mg/kg) out of 5 animals tested; assay type: functional
[41] = tested on: Rattus norvegicus; assay: DOM appropriate responding in percent when compound administered at 4 mg/kg; assay type: functional; summary of the method: as §1
[42] = tested on: Rattus norvegicus; assay: Number of animals responding to the drug (mg/kg) out of 4 animals tested; assay type: functional
[43] = tested on: Rattus norvegicus; assay: Number of animals responding to the drug 1.2 (mg/kg) out of 3 animals tested; assay type: functional
[44] = tested on: Rattus norvegicus; assay: DOM appropriate responding in percent when compound administered at 1.8 mg/kg; assay type: functional; summary of the method: as §1
[45] = tested on: Rattus norvegicus; assay: DOM appropriate responses per min when compound administered at 1.2 mg/kg; assay type: functional; summary of the method: as §2
[46] = tested on: Rattus norvegicus; assay: DOM appropriate responses per min when compound administered at 1.8 mg/kg; assay type: functional; summary of the method: as §2
[47] = tested on: Rattus norvegicus; assay: DOM appropriate responding in percent when compound administered at 1.2 mg/kg; assay type: functional; summary of the method: as §1
[48] = tested on: Rattus norvegicus; assay: Number of animals responding to the drug 1.8 (mg/kg) out of 3 animals tested; assay type: functional

## COc1cc(CC(C)N)c(O)cc1Br (stereo not given)
[1]
  Activity: 55%
[2]
  Activity: 19%
[3]
  Response: 15.4 min
[4]
  Response: 11.9 min
[5]
  Ki: 1.71 µM
[6]
  Activity: 4
[7]
  Activity: 96%
[8]
  Activity: 3
[9]
  Response: 12.1 min
[10]
  ED50: 0.18 mg/kg
[11]
  Ki: 0.21 µM
[12]
  Activity: 3

## COc1cc(Br)ccc1CC(C)N (stereo not given)
[13]
  Response: 4.5 min
[14]
  Activity: 4
[15]
  Activity: 15%
[16]
  Response: 16.3 min
[17]
  Response: 2.8 min
[18]
  Activity: 65%
[19]
  Activity: 3
[20]
  Activity: 3
[21]
  Activity: 14%
[22]
  Activity: 8%
[5]
  Ki: 2.9 µM
[23]
  Activity: 1
[24]
  Activity: 1
[25]
  Activity: 2
[26]
  Response: 14.9 min
[27]
  Activity: 17%
[11]
  Ki: 4.87 µM
[28]
  Response: 3.3 min
[29]
  Activity: 3

## COc1cc(C[C@@H](C)N)c(OC)cc1I
[5]
  Ki: 2.29 µM
[11]
  Ki: 0.0099 µM

## CCCNC(C)Cc1cc(OC)ccc1OC (stereo not given)
[5]
  Ki: 4.1 µM
[11]
  Ki: 25.6 µM

## COc1cccc(CC(C)N)c1 (racemic)
[5]
  Ki: 2.66 µM
[11]
  Ki: 7.85 µM

## CCCNC(C)Cc1cc(OC)c(Br)cc1OC (stereo not given)
[15]
  Activity: 63%
[30]
  Activity: 3
[31]
  Response: 5.2 min
[32]
  Activity: 88%
[33]
  Response: 5.9 min
[34]
  Activity: 6
[35]
  Response: 10.2 min
[36]
  Activity: 79%
[37]
  Response: 10.2 min
[38]
  Activity: 92%
[5]
  Ki: 1.32 µM
[39]
  Activity: 3
[26]
  Response: 6.3 min
[10]
  ED50: 4.76 mg/kg
[11]
  Ki: 1.93 µM
[40]
  Activity: 4
[41]
  Activity: 24%
[42]
  Activity: 4

## COc1cc(CC(C)N)ccc1Br (stereo not given)
[5]
  Ki: > 25 µM
[11]
  Ki: > 25 µM

## COc1cc(CC(C)N)c(OC)cc1I (stereo not given)
[43]
  Activity: 3
[4]
  Response: 12.2 min
[5]
  Ki: 0.92 µM
[44]
  Activity: 93%
[7]
  Activity: 14%
[45]
  Response: 16.9 min
[46]
  Response: 7.8 min
[47]
  Activity: 43%
[48]
  Activity: 3
[10]
  ED50: 0.99 mg/kg
[11]
  Ki: 0.035 µM
[12]
  Activity: 3

## COc1cc(CC(C)N)c(OC)cc1Br (racemic) [BROLAMFETAMINE]
[5]
  Ki: 3.34 µM
[10]
  ED50: 0.2 mg/kg

## COc1ccccc1CC(C)N (racemic)
[5]
  Ki: 3.5 µM

## CC(N)Cc1ccc(Br)cc1 (stereo not given)
[5]
  Ki: 2.83 µM
[11]
  Ki: 4.65 µM

## COc1ccc(OC)c(CC(C)N)c1 (racemic)
[5]
  Ki: 1.02 µM

From ChEMBL document CHEMBL1123393, “5-HT1 and 5-HT2 binding characteristics of 1-(2,5-dimethoxy-4-bromophenyl)-2-aminopropane analogues” (J Med Chem, 1986)
